# Test results: ChEMBL document CHEMBL1773020, “Discovery of fused bicyclic agonists of the orphan G-protein coupled receptor GPR119 with in vivo activity in rodent models of glucose control” (Bioorg Med Chem Lett, 2011)
# pEC50, pIC50, pKi: −log10 of the molar value. Calls of active or inactive are those of the source. No cut-off for these calls is given here.
# Columns and labels:
# [1] = target: Voltage-gated inwardly rectifying potassium channel KCNH2 (Homo sapiens, UniProt Q12809); assay: Inhibition of human ERG by patch clamp assay
# Chain of Voltage-gated inwardly rectifying potassium channel KCNH2 (Q12809 whole entry): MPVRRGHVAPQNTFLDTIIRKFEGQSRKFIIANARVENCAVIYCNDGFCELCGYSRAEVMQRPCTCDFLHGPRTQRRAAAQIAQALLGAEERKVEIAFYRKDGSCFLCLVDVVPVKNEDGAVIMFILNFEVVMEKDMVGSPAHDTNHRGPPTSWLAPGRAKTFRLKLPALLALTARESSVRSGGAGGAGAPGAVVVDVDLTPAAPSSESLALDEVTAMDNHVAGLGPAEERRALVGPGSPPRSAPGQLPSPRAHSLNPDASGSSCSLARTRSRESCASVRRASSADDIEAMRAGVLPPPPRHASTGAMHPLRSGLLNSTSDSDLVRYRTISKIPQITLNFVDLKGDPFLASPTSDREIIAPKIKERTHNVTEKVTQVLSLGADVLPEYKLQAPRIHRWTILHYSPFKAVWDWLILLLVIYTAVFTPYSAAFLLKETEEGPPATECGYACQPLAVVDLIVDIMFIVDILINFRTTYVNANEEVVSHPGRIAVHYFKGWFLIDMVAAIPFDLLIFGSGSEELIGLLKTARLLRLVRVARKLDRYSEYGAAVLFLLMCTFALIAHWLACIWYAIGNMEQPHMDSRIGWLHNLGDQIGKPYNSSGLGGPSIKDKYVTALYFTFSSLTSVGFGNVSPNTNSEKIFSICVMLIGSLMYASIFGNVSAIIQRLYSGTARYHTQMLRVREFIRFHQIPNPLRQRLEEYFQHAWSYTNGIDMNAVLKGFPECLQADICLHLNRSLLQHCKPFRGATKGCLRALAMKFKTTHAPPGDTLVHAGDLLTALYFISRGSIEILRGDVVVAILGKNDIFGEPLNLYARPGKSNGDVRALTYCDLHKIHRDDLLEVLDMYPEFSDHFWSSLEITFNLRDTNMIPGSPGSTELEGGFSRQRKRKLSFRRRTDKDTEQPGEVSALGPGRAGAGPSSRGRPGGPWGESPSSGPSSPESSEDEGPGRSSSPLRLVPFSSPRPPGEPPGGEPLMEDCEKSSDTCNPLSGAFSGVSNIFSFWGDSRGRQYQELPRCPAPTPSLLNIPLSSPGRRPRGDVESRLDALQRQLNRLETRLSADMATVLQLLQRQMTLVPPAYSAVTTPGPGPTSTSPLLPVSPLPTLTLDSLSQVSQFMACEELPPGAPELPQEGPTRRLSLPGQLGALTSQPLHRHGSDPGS
# Rattus norvegicus [2] = assay: Antidiabetic activity in ZDF rat assessed as glycated hemoglobin level at 10 mg/kg, po measured on day 56; type: functional
# Summary of the method: (§1)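 Male ZDF rats, 6 weeks old, baseline weight 200–250 g, were split into 3 groups by fed body weight and blood glucose. They received vehicle (100% PEG400) or compound daily for 56 days, n = 5–7 per group. Blood glucose and HbA1c were determined on days 1, 31 and 56, and body weight gain was recorded. Results are mean ± standard error.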
# [3] = Aqueous solubility of the compound; type: physicochemical; details: buffer
# Rattus norvegicus [4] = assay: Antidiabetic activity in po dosed Sprague-Dawley rat assessed as oral glucose tolerance; type: functional; details: read-out: MED
# Summary of the method: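 SD rats were fasted 3–16 h, and compound was given po at −30 min after a tail-nick glucose reading. At time 0, glucose 3 g/kg po (6 ml/kg) was given. Glucometer readings were taken at 0, 30, 60 and 120 min. Each rat was used twice, one week apart.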
# [5] = Elimination half life in iv dosed mouse; type: ADME, organism-based; details: in vivo, read-out: beta t1/2 (converted)
# [6] = Elimination half life in iv dosed cynomolgus monkey; type: ADME, organism-based, Macaca fascicularis; details: in vivo, read-out: beta t1/2 (converted)
# Rattus norvegicus [7] = assay: Antidiabetic activity in ZDF rat assessed as blood glucose level at 30 mg/kg, po measured on day 56; type: functional; summary of the method: as §1
# [8] = Tmax in po dosed dog; type: ADME, organism-based, Canis lupus familiaris; details: in vivo
# [9] = Plasma protein binding in male rat; type: ADME, cell-free; details: read-out: PPB (converted)
# Cynomolgus monkey = assay: Volume of distribution at steady state in po dosed cynomolgus monkey; type: ADME, organism-based, Macaca fascicularis; details: in vivo
# [10] = Mutagenic activity in mouse micronuclei; type: toxicity
# [11] = Elimination half life in iv dosed Sprague-Dawley rat; type: ADME, organism-based; details: in vivo, read-out: beta t1/2 (converted)
# [12] = Plasma protein binding in human; type: ADME, cell-free; details: read-out: PPB
# Rattus norvegicus [13] = assay: Antidiabetic activity in ZDF rat assessed as glycated hemoglobin level at 30 mg/kg, po measured on day 31
# [14] = Oral bioavailability in Sprague-Dawley rat; type: ADME, organism-based; details: in vivo
# [15] = Plasma protein binding in female cynomolgus monkey; type: ADME, cell-free, Macaca fascicularis; details: read-out: PPB
# Rattus norvegicus [16] = assay: Antidiabetic activity in ZDF rat assessed as glycated hemoglobin level at 10 mg/kg, po measured on day 1; type: functional; summary of the method: as §1
# Rattus norvegicus [17] = assay: Antidiabetic activity in ZDF rat assessed as glycated hemoglobin level at 30 mg/kg, po measured on day 56; type: functional; summary of the method: as §1
# Rattus norvegicus [18] = assay: Antidiabetic activity in ZDF rat assessed as glycated hemoglobin level at 10 mg/kg, po measured on day 31
# [19] = Oral bioavailability in mouse; type: ADME, organism-based; details: in vivo
# [20] = Tmax in po dosed mouse; type: ADME, organism-based; details: in vivo
# [21] = Tmax in po dosed cynomolgus monkey; type: ADME, organism-based, Macaca fascicularis; details: in vivo
# [22] = Oral bioavailability in dog; type: ADME, organism-based, Canis lupus familiaris; details: in vivo
# Rattus norvegicus [23] = assay: Antidiabetic activity in hyperglycemic Sprague-Dawley rat model assessed as glucose dependent insulin release at 0.08 mg/kg/min, iv; type: functional, organism-based
# Summary of the method: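 Hyperglycemic clamp in male SD rats fasted overnight. After 1 h of baseline glucose and insulin sampling, vehicle or compound was infused into the jugular vein for 2 h. Glucose was clamped at 100 mg/dl for hours 1–2, then raised to 300 mg/dl for hour 3 by a 30% glucose bolus and variable infusion. Plasma insulin was followed.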
# Mus musculus = assay: Antidiabetic activity in po dosed C57/BL6 mouse assessed as oral glucose tolerance; type: functional; details: read-out: MED
# Summary of the method: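 C57/BL6 mice were handled twice and fasted 3–16 h. Compound was given 0–30 min before the first sample. At time 0 a glucose bolus ([…] as printed, po) was given. Tail-nick glucose was read by glucometer at 0, 20, 40, 60 and 120 min.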
# [24] = Plasma protein binding in female rat; type: ADME, cell-free; details: read-out: PPB (converted)
# [25] = Mutagenic activity in mouse lymphoma; type: toxicity
# Rattus norvegicus [26] = assay: Antidiabetic activity in ZDF rat assessed as body weight gain at 30 mg/kg, po measured on day 56; type: functional; summary of the method: as §1
# [27] = Elimination half life in iv dosed dog; type: ADME, organism-based, Canis lupus familiaris; details: in vivo, read-out: beta t1/2 (converted)
# Rattus norvegicus [28] = assay: Antidiabetic activity in ZDF rat assessed as blood glucose level at 10 mg/kg, po measured on day 56; type: functional; summary of the method: as §1
# [29] = Tmax in po dosed Sprague-Dawley rat; type: ADME, organism-based; details: in vivo
# Salmonella typhimurium = assay: Mutagenic activity in Salmonella Typhimurium; type: toxicity, organism-based; details: salmonella enterica subsp. enterica serovar typhimurium
# Rattus norvegicus [30] = assay: Volume of distribution at steady state in po dosed Sprague-Dawley rat; type: ADME, organism-based; details: in vivo
# Caco-2 = assay: Apparent permeability across human Caco2 cells; type: ADME, cell-based
# [31] = target: T1, Glucose-dependent insulinotropic receptor (Rattus norvegicus, UniProt Q7TQN8); assay: Agonist activity at rat GPR119 by melanophore assay; type: functional
# T1 sequence (Q7TQN8 whole entry): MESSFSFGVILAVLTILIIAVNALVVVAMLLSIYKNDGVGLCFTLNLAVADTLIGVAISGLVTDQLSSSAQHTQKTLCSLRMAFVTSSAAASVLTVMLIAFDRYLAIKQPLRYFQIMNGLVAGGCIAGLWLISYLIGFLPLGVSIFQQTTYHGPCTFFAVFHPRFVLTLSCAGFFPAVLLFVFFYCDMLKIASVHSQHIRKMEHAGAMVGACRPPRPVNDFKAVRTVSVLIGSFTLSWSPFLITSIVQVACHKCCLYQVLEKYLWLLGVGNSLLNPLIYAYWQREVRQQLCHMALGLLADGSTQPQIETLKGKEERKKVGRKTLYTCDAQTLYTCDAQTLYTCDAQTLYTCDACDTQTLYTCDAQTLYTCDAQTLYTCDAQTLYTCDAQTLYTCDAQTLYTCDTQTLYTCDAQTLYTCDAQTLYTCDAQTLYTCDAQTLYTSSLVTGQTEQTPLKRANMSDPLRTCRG
# Summary of the method: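 Agonist EC50 measured in melanophores transfected with the human or rat GPR119 receptor sequence. Values are means of multiple determinations (n).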
# [32] = Oral bioavailability in cynomolgus monkey; type: ADME, organism-based, Macaca fascicularis; details: in vivo
# Rattus norvegicus [33] = assay: Antidiabetic activity in ZDF rat assessed as body weight gain at 10 mg/kg, po measured on day 56; type: functional; summary of the method: as §1
# [34] = Plasma protein binding in male cynomolgus monkey; type: ADME, cell-free, Macaca fascicularis; details: read-out: PPB
# Rattus norvegicus [35] = assay: Antidiabetic activity in ZDF rat assessed as glycated hemoglobin level at 30 mg/kg, po measured on day 1; type: functional; summary of the method: as §1
# Cytochrome P450 2C9 = Cytochrome P450 2C9 (Homo sapiens, UniProt P11712); assay: Inhibition of CYP2C9; type: ADME
# Chain of Cytochrome P450 2C9 (P11712 whole entry): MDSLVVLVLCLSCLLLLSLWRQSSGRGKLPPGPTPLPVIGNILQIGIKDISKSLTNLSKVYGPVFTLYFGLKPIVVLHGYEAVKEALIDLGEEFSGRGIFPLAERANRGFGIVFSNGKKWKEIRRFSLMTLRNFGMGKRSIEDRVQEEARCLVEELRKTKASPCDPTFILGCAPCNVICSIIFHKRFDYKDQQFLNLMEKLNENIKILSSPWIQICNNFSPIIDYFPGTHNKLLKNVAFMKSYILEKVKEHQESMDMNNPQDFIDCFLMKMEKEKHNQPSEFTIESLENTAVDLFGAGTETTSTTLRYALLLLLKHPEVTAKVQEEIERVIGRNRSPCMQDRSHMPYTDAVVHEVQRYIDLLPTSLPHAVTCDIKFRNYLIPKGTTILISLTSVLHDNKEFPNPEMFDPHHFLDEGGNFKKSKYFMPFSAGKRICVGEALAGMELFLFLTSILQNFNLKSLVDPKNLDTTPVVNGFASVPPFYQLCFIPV
# Summary of the method: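 Inhibition constant (Ki) determined in human hepatic microsomes.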
structure (smiles),measurement,setting,value
CC(C)OC(=O)N1CCC(Oc2ncnc3c2cnn3-c2ccc(S(C)(=O)=O)cc2F)CC1,pIC50,[1],5.52
same,Activity,Rattus norvegicus [2],8.2%
same,solubility,[3],soluble
same,minimal effective dose,Rattus norvegicus [4],10 mg/kg
same,half-life,[5],48 min
same,half-life,[6],48 min
same,Activity,Rattus norvegicus [7],105.2 mg/dL
same,Tmax,[8],6 h
same,fraction unbound,[9],0.07
same,Vdss,Cynomolgus monkey,0.1 L/kg
same,Activity,[10],Non-toxic
same,half-life,[11],48 min
same,fraction unbound,[12],≤ 0.01
same,Activity,Rattus norvegicus [13],5.2%
same,bioavailability,[14],44%
same,fraction unbound,[15],≤ 0.01
same,Activity,Rattus norvegicus [16],3.5%
same,Activity,Rattus norvegicus [17],4.7%
same,Activity,Rattus norvegicus [18],7.3%
same,bioavailability,[19],44%
same,Tmax,[20],≤ 2 h
same,Tmax,[21],≤ 2 h
same,bioavailability,[22],22%
same,Activity,Rattus norvegicus [23],Active
same,minimal effective dose,Mus musculus,3 mg/kg
same,fraction unbound,[24],0.034
same,Activity,[25],Non-toxic
same,Activity,Rattus norvegicus [26],204.2 g
same,half-life,[27],48 min
same,Activity,Rattus norvegicus [28],359.3 mg/dL
same,Tmax,[29],≤ 2 h
same,Activity,Salmonella typhimurium,Non-toxic
same,Vdss,Rattus norvegicus [30],2.6 L/kg
same,permeability,Caco-2,permeable
same,pEC50,[31],7.48
same,bioavailability,[32],44%
same,Activity,Rattus norvegicus [33],224.9 g
same,fraction unbound,[34],≤ 0.01
same,Activity,Rattus norvegicus [35],3.4%
same,pKi,Cytochrome P450 2C9,7.00
